Consider 22 compounds from ChEMBL document CHEMBL1153843, “Synthesis and biological evaluation of novel luteolin derivatives as antibacterial agents” (2009).

Assay type in all cases: functional
The subject of one test is Bacillus subtilis. Kind of test: Antibacterial activity against Bacillus subtilis after 24 hrs by MTT method. Put shortly: (§1)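 MIC by broth microdilution in MH medium, with MTT colorimetric read-out. Compounds come from a 50 mg/mL DMSO stock and are serially diluted in the plates. Inoculum is about 10⁵ cfu/mL, incubated at 37 °C for 24 h. The MIC is first read visually. MTT at 2 mg/mL in PBS (0.01 mol/L, pH 7.4) is then added, with a further 4–5 h at room temperature.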
On the technique in general: Formazan colour is commonly taken as a measure of viable cells.

A further test relates to Staphylococcus aureus. Kind of test: Antibacterial activity against Staphylococcus aureus after 24 hrs by MTT method. In outline:
as §1

The test system of a further test is Pseudomonas fluorescens. The experiment in a line: Antibacterial activity against Pseudomonas fluorescens after 24 hrs by MTT method. In outline:
as §1

For another test, the system named is Escherichia coli. The experiment in a line: Antibacterial activity against Escherichia coli after 24 hrs by MTT method. In outline: as §1

In brackets after ≈: the same amount, converted by molar mass.

The term MIC denotes the lowest concentration found to suppress growth. A lower MIC goes with greater potency. As for `O=c1cc(-c2ccc3c(c2)OCCO3)oc2cc(OCCNC3CCCCC3)cc(O)c12`, the MIC against Bacillus subtilis is 6.25 µg/mL (≈ 14.3 µM); in the test on Staphylococcus aureus it was 12.5 µg/mL (≈ 28.6 µM); against Pseudomonas fluorescens, 12.5 µg/mL (≈ 28.6 µM); against Escherichia coli it was 25 µg/mL (≈ 57.1 µM).
Take `O=c1cc(-c2ccc3c(c2)OCCO3)oc2cc(OCCNCc3ccccc3)cc(O)c12`: the MIC amounted to 3.12 µg/mL (≈ 7.02 µM) against Bacillus subtilis, 6.25 µg/mL (≈ 14 µM) in the test with Staphylococcus aureus, 6.25 µg/mL (≈ 14 µM) against Pseudomonas fluorescens and 12.5 µg/mL (≈ 28.1 µM) against Escherichia coli.
Turning to `O=c1cc(-c2ccc3c(c2)OCCO3)oc2cc(OCCN3CCCCC3)cc(O)c12`, the MIC against Bacillus subtilis was 6.25 µg/mL (≈ 14.8 µM); with Staphylococcus aureus, 12.5 µg/mL (≈ 29.5 µM); against Pseudomonas fluorescens it was 12.5 µg/mL (≈ 29.5 µM); in the test with Escherichia coli, 12.5 µg/mL (≈ 29.5 µM).
Turning to `O=c1cc(-c2ccc3c(c2)OCCO3)oc2cc(OCCN3CCNCC3)cc(O)c12`, the MIC against Bacillus subtilis came to 6.25 µg/mL (≈ 14.7 µM); against Staphylococcus aureus, 12.5 µg/mL (≈ 29.4 µM); in the test with Pseudomonas fluorescens, 6.25 µg/mL (≈ 14.7 µM); against Escherichia coli it was 12.5 µg/mL (≈ 29.4 µM).
Take `O=c1cc(-c2ccc3c(c2)OCCO3)oc2cc(OCCBr)cc(O)c12`: the MIC in the test on Bacillus subtilis turned out to be 12.5 µg/mL (≈ 29.8 µM); with Staphylococcus aureus, 25 µg/mL (≈ 59.6 µM); against Pseudomonas fluorescens it was 12.5 µg/mL (≈ 29.8 µM); with Escherichia coli it was 25 µg/mL (≈ 59.6 µM).
For the compound `CCN(CC)CCOc1cc(O)c2c(=O)cc(-c3ccc4c(c3)OCCO4)oc2c1`, the MIC in the test on Bacillus subtilis was determined as 12.5 µg/mL (≈ 30.4 µM); against Staphylococcus aureus it was 25 µg/mL (≈ 60.8 µM); in the test with Pseudomonas fluorescens, 12.5 µg/mL (≈ 30.4 µM); in the test with Escherichia coli, 25 µg/mL (≈ 60.8 µM).
As for `CCCN(CCC)CCOc1cc(O)c2c(=O)cc(-c3ccc4c(c3)OCCO4)oc2c1`, the MIC in the test on Bacillus subtilis is 12.5 µg/mL (≈ 28.4 µM); in the test with Staphylococcus aureus, 12.5 µg/mL (≈ 28.4 µM); in the test on Pseudomonas fluorescens it was 6.25 µg/mL (≈ 14.2 µM); in the test with Escherichia coli, 25 µg/mL (≈ 56.9 µM).
Regarding `CN1CCN(CCOc2cc(O)c3c(=O)cc(-c4ccc5c(c4)OCCO5)oc3c2)CC1`, the MIC against Bacillus subtilis was 6.25 µg/mL (≈ 14.3 µM); against Staphylococcus aureus it was 12.5 µg/mL (≈ 28.5 µM); against Pseudomonas fluorescens, 6.25 µg/mL (≈ 14.3 µM); in the test with Escherichia coli, 12.5 µg/mL (≈ 28.5 µM).
For `CCCCNCCOc1cc(O)c2c(=O)cc(-c3ccc4c(c3)OCCO4)oc2c1`, the MIC was 12.5 µg/mL (≈ 30.4 µM) against Bacillus subtilis, 25 µg/mL (≈ 60.8 µM) with Staphylococcus aureus, 6.25 µg/mL (≈ 15.2 µM) against Pseudomonas fluorescens and 25 µg/mL (≈ 60.8 µM) against Escherichia coli.
With `CC(C)CNCCOc1cc(O)c2c(=O)cc(-c3ccc4c(c3)OCCO4)oc2c1`, the MIC was 12.5 µg/mL (≈ 30.4 µM) against Bacillus subtilis, 25 µg/mL (≈ 60.8 µM) in the test on Staphylococcus aureus, 12.5 µg/mL (≈ 30.4 µM) against Pseudomonas fluorescens and 25 µg/mL (≈ 60.8 µM) in the test on Escherichia coli.
Consider `O=c1cc(-c2ccc3c(c2)OCCO3)oc2cc(OCCNCCO)cc(O)c12`, for which the MIC in the test with Bacillus subtilis was 12.5 µg/mL (≈ 31.3 µM); against Staphylococcus aureus it was 25 µg/mL (≈ 62.6 µM); in the test with Pseudomonas fluorescens it was 6.25 µg/mL (≈ 15.6 µM); against Escherichia coli, 25 µg/mL (≈ 62.6 µM).
`O=c1cc(-c2ccc3c(c2)OCCO3)oc2cc(OCCN3CCOCC3)cc(O)c12`: the MIC with Bacillus subtilis is 3.12 µg/mL (≈ 7.35 µM); in the test on Staphylococcus aureus it was 6.25 µg/mL (≈ 14.7 µM); against Pseudomonas fluorescens, 6.25 µg/mL (≈ 14.7 µM); against Escherichia coli it was 12.5 µg/mL (≈ 29.4 µM).
Take `O=c1cc(-c2ccc3c(c2)OCCO3)oc2cc(OCCNCCN3CCOCC3)cc(O)c12`: the minimum inhibitory concentration (MIC) against Bacillus subtilis came out at 1.56 µg/mL (≈ 3.33 µM); in the test on Staphylococcus aureus, 6.25 µg/mL (≈ 13.3 µM); against Pseudomonas fluorescens, 3.12 µg/mL (≈ 6.67 µM); in the test with Escherichia coli, 12.5 µg/mL (≈ 26.7 µM).
Take `O=c1cc(-c2ccc3c(c2)OCCO3)oc2cc(OCCNCCCN3CCOCC3)cc(O)c12`: the MIC was found to be 1.56 µg/mL (≈ 3.24 µM) against Bacillus subtilis, 3.12 µg/mL (≈ 6.48 µM) with Staphylococcus aureus, 3.12 µg/mL (≈ 6.48 µM) in the test on Pseudomonas fluorescens and 6.25 µg/mL (≈ 13 µM) against Escherichia coli.
For the compound `O=c1cc(-c2ccc3c(c2)OCCO3)oc2cc(OCCN3CCCC3)cc(O)c12`, the MIC was determined as 6.25 µg/mL (≈ 15.3 µM) against Bacillus subtilis, 12.5 µg/mL (≈ 30.5 µM) in the test with Staphylococcus aureus, 12.5 µg/mL (≈ 30.5 µM) against Pseudomonas fluorescens and 12.5 µg/mL (≈ 30.5 µM) in the test with Escherichia coli.
As for `O=c1cc(-c2ccc3c(c2)OCCO3)oc2cc(O)cc(O)c12`, the MIC stood at 12.5 µg/mL (≈ 40 µM) against Bacillus subtilis, 25 µg/mL (≈ 80.1 µM) with Staphylococcus aureus, 12.5 µg/mL (≈ 40 µM) in the test with Pseudomonas fluorescens and 50 µg/mL (≈ 160 µM) in the test with Escherichia coli.
Regarding `O=c1cc(-c2ccc3c(c2)OCCO3)oc2cc(OCCNCc3ccc(F)cc3)cc(O)c12`, the MIC in the test with Bacillus subtilis was 1.56 µg/mL (≈ 3.37 µM); with Staphylococcus aureus, 3.12 µg/mL (≈ 6.74 µM); against Pseudomonas fluorescens, 6.25 µg/mL (≈ 13.5 µM); against Escherichia coli, 12.5 µg/mL (≈ 27 µM).
On to `O=c1cc(-c2ccc3c(c2)OCCO3)oc2cc(OCCNC3CCCC3)cc(O)c12`, for which the MIC worked out at 6.25 µg/mL (≈ 14.8 µM) against Bacillus subtilis, 12.5 µg/mL (≈ 29.5 µM) in the test on Staphylococcus aureus, 12.5 µg/mL (≈ 29.5 µM) in the test with Pseudomonas fluorescens and 25 µg/mL (≈ 59 µM) against Escherichia coli.
With `CCCNCCOc1cc(O)c2c(=O)cc(-c3ccc4c(c3)OCCO4)oc2c1`, the MIC against Bacillus subtilis is 12.5 µg/mL (≈ 31.5 µM); in the test with Staphylococcus aureus, 25 µg/mL (≈ 62.9 µM); in the test with Pseudomonas fluorescens, 12.5 µg/mL (≈ 31.5 µM); with Escherichia coli, 25 µg/mL (≈ 62.9 µM).
Turning to `NC[C@H]1O[C@H](O[C@H]2[C@H](O)[C@@H](O[C@H]3O[C@H](CO)[C@@H](O)[C@H](N)[C@H]3O)[C@H](N)C[C@@H]2N)[C@H](N)[C@@H](O)[C@@H]1O` [BEKANAMYCIN], the MIC with Bacillus subtilis was 0.39 µg/mL (≈ 0.807 µM); in the test on Staphylococcus aureus, 1.56 µg/mL (≈ 3.23 µM); with Pseudomonas fluorescens, 3.12 µg/mL (≈ 6.46 µM); with Escherichia coli, 3.12 µg/mL (≈ 6.46 µM).
With `O=c1cc(-c2ccc(O)c(O)c2)oc2cc(O)cc(O)c12` [LUTEOLIN], the MIC against Bacillus subtilis was 25 µg/mL (≈ 87.3 µM); with Staphylococcus aureus, 50 µg/mL (≈ 175 µM); with Pseudomonas fluorescens it was 25 µg/mL (≈ 87.3 µM); against Escherichia coli, 50 µg/mL (≈ 175 µM).
As for `CC1(C)S[C@@H]2[C@H](NC(=O)Cc3ccccc3)C(=O)N2[C@H]1C(=O)O` [PENICILLIN G], the MIC in the test with Bacillus subtilis amounted to 1.56 µg/mL (≈ 4.67 µM); in the test on Staphylococcus aureus, 1.56 µg/mL (≈ 4.67 µM); in the test with Pseudomonas fluorescens, 6.25 µg/mL (≈ 18.7 µM); against Escherichia coli it was 6.25 µg/mL (≈ 18.7 µM).
